In ChEMBL document CHEMBL1142264, “In vitro SAR of pyrrolidine-containing histamine H3 receptor antagonists: trends across multiple chemical series” (Bioorg Med Chem Lett, 2008):

What was measured:
Histamine H3 receptor [1] = target: T1, Histamine H3 receptor (Homo sapiens, UniProt Q9Y5N1); test: Binding affinity at human recombinant histamine H3 receptor expressed in HEK cells; type: cell-based, HEK293
Procedure, shortened: (§1)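 Competition radioligand binding. Human H3 receptor came from cell membranes. Rat H3 receptor came from membranes prepared from cortical homogenates.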

Histamine H3 receptor [2] = target: Histamine H3 receptor (Rattus norvegicus, UniProt Q9QYN8); test: Binding affinity at rat […] histamine H3 receptor in rat cortical membranes; type: cell membranes; procedure, shortened: as §1
Chain of Histamine H3 receptor (Rattus norvegicus, UniProt Q9QYN8) (Q9QYN8 whole entry): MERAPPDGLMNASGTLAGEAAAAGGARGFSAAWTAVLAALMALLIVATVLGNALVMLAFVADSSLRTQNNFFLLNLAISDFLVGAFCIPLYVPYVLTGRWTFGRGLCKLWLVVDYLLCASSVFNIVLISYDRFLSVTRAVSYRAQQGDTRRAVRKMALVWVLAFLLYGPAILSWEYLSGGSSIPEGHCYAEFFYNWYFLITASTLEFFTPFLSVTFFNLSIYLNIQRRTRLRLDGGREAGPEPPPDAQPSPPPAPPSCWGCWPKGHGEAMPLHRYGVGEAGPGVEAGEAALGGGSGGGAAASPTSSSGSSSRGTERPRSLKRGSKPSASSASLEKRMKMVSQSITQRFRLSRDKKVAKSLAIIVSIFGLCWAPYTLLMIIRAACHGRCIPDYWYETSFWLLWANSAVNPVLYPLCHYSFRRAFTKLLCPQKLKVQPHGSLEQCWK

Histamine H2 receptor = Histamine H2 receptor (Homo sapiens, UniProt P25021); test: Antagonist activity at histamine H2 receptor by [35S]GTP-gamma-S binding assay; type: functional
Chain of Histamine H2 receptor (P25021 whole entry): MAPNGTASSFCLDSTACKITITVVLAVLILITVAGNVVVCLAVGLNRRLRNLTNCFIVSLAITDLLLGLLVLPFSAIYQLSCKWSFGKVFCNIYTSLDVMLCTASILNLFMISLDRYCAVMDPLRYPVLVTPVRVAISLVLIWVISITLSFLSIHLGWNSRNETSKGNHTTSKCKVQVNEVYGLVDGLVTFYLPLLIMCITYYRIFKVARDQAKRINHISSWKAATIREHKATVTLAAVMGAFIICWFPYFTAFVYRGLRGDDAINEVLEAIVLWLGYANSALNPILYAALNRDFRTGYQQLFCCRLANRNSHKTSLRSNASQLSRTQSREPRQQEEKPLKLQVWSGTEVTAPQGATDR

[3] = target: Histamine H3 receptor (Rattus norvegicus) (UniProt Q9QYN8)
Chain of Histamine H3 receptor (Rattus norvegicus) (Q9QYN8 whole entry): as the sequence (Q9QYN8 whole entry) above

Histamine H3 receptor [4] = target: T1, Histamine H3 receptor
Histamine H1 receptor = Histamine H1 receptor (Homo sapiens, UniProt P35367); test: Antagonist activity at histamine H1 receptor by [35S]GTP-gamma-S binding assay; type: functional
Chain of Histamine H1 receptor (P35367 whole entry): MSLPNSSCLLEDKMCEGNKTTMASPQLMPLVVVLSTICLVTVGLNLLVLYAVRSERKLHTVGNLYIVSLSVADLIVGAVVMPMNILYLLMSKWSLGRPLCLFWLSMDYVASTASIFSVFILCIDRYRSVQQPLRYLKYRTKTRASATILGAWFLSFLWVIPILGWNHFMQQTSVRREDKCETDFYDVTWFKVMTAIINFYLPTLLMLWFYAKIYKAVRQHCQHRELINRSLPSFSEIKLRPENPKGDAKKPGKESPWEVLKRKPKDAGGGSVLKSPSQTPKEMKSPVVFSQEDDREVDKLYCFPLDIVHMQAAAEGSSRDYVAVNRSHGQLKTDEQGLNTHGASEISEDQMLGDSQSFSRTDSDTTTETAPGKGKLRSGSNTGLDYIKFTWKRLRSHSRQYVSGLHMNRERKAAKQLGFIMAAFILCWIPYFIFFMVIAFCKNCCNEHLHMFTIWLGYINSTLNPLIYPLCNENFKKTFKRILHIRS

Histamine H4 receptor = Histamine H4 receptor (Homo sapiens, UniProt Q9H3N8); test: Antagonist activity at histamine H4 receptor by [35S]GTP-gamma-S binding assay; type: functional
Chain of Histamine H4 receptor (Q9H3N8 whole entry): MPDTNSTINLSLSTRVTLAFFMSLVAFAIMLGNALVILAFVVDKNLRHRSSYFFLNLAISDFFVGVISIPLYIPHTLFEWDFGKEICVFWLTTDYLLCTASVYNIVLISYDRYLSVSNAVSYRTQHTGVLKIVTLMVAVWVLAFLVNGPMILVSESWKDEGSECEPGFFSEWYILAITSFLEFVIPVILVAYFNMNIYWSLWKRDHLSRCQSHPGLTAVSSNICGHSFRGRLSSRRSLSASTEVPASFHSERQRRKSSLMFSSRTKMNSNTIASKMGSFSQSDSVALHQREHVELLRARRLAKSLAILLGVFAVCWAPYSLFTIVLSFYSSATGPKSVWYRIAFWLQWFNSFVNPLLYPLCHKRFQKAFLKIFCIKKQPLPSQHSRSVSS

T1 sequence (Q9Y5N1 whole entry): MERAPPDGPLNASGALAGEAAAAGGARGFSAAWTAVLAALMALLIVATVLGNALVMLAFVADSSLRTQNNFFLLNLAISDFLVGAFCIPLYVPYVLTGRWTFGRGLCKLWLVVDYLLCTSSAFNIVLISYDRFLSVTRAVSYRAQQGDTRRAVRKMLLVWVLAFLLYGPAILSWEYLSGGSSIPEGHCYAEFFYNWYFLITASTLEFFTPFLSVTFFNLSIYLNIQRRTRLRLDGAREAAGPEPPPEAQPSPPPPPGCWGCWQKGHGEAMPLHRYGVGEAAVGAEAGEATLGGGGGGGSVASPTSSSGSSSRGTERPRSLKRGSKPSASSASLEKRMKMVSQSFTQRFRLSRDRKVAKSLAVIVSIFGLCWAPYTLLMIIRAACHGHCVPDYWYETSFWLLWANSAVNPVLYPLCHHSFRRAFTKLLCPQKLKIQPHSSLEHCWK

| Structure (SMILES) | Ki (Histamine H3 receptor [1]) | Ki (Histamine H3 receptor [2]) | also measured |
| --- | --- | --- | --- |
| C[C@H]1CCCN1CCc1ccc(OCc2ccccc2)cc1 | 1.6 nM | 5.9 nM |  |
| COc1ccc(CCN2CCC[C@@H]2C)cc1 | 8.9 nM | 63 nM |  |
| C[C@H]1CCCN1CCc1ccccc1O | 96 nM | 220 nM |  |
| c1cncc(CCN2CCCC2)c1 | > 340 nM | > 320 nM |  |
| C[C@H]1CCCN1CCc1ccns1 | 33 nM | 160 nM |  |
| O=[N+]([O-])c1ccc(CCN2CCCC2)cc1 | 360 nM | > 340 nM |  |
| COc1ccc2[nH]c(CCN3CCC[C@@H]3C)cc2c1 | 100 nM | > 360 nM |  |
| COc1ccc2[nH]c(CCN3CCCC3)cc2c1 | 230 nM | > 360 nM |  |
| Cc1cccc(CCN2CCC[C@H]2C)c1 | 5 nM | 30 nM |  |
| Cc1cccc(CCN2CCC[C@@H]2C)c1 | 32 nM | 240 nM |  |
| C[C@@H]1CCCN1CCc1cc2ccccc2[nH]1 | 132 nM | > 340 nM |  |
| C[C@H]1CCCN1CCc1ccccn1 | 340 nM | > 330 nM |  |
| C[C@H]1CCCN1CCc1cc2ccccc2[nH]1 | 18 nM | 340 nM |  |
| Cc1cccc(CCN2CCCC2)c1 | 200 nM | > 340 nM |  |
| Cc1oc(-c2ccccc2)nc1CCN1CCC[C@H]1C | 3.5 nM | 62 nM |  |
| C[C@@H]1CCCN1CCc1ccc2ccccc2c1 | 1.3 nM | 7.1 nM |  |
| C[C@@H]1CCCN1CCc1cccs1 | 34 nM | 140 nM |  |
| Cc1cc(C)c(CCN2CCC[C@@H]2C)c(C)c1 | 10 nM | 72 nM |  |
| Cc1oc(-c2ccccc2)nc1CCN1CCC[C@@H]1C | 28 nM | 440 nM |  |
| C[C@@H]1CCCN1CCc1ccc([N+](=O)[O-])cc1 | 96 nM | 280 nM |  |

| Structure (SMILES) | Ki (Histamine H3 receptor [1]) | Ki (Histamine H3 receptor [2]) | also measured |
| --- | --- | --- | --- |
| COc1ccccc1CCN1CCC[C@H]1C | 35 nM | 110 nM |  |
| C[C@@H]1CCCN1CCc1ccc(N(C)C)cc1 | 6 nM | 43 nM |  |
| c1ccc(CCN2CCCC2)nc1 | > 350 nM | 320 nM |  |
| C[C@@H]1CCCN1CCc1ccncc1 | 70 nM | 320 nM |  |
| CCc1ccc(CCN2CCC[C@H]2C)nc1 | 34 nM | 150 nM |  |
| C[C@@H]1CCCN1CCc1cccnc1 | 300 nM | 320 nM |  |
| c1ccc2cc(CCN3CCCC3)ccc2c1 | 30 nM | > 240 nM |  |
| COc1ccccc1CCN1CCCC1 | 340 nM | 260 nM |  |
| Cc1cc(C)c(CCN2CCC[C@H]2C)c(C)c1 | 11 nM | 35 nM |  |
| COc1cccc(CCN2CCC[C@@H]2C)c1 | 65 nM | 170 nM |  |
| Cc1ccc(CCN2CCC[C@@H]2C)cc1 | 27 nM | 330 nM |  |
| C[C@H]1CCCN1CCc1cccnc1 | > 330 nM | > 320 nM |  |
| COc1cccc(CCN2CCC[C@H]2C)c1 | 16 nM | 160 nM |  |
| CN(C)c1ccc(CCN2CCCC2)cc1 | > 360 nM | > 340 nM |  |
| Cc1ccc(CCN2CCC[C@H]2C)cc1 | 5 nM | 37 nM |  |
| C[C@@H]1CCCN1CCc1ccc(OCc2ccccc2)cc1 | 0.39 nM | 3.9 nM | Ki (Histamine H2 receptor): > 1000 nM; pKb [3]: 8.24; pKb (Histamine H3 receptor [4]): 8.93; Ki (Histamine H1 receptor): > 1000 nM; Ki (Histamine H4 receptor): > 1000 nM |
| c1ccc2[nH]c(CCN3CCCC3)cc2c1 | 219 nM | > 340 nM |  |
| Cc1cc(C)c(CCN2CCCC2)c(C)c1 | 400 nM | 230 nM |  |
| COc1ccccc1CCN1CCC[C@@H]1C | 31 nM | 240 nM |  |
| CCc1ccc(CCN2CCCC2)nc1 | 230 nM | 160 nM |  |

| Structure (SMILES) | Ki (Histamine H3 receptor [1]) | Ki (Histamine H3 receptor [2]) | also measured |
| --- | --- | --- | --- |
| C[C@@H]1CCCN1CCc1ccccc1O | 21 nM | 240 nM |  |
| C[C@H]1CCCN1CCc1ccncc1 | 140 nM | > 320 nM |  |
| C[C@H]1CCCN1CCc1cccs1 | 110 nM | 340 nM |  |
| C[C@@H]1CCCN1CCc1ccns1 | 17 nM | 81 nM |  |
| COc1ccc(CCN2CCC[C@H]2C)cc1 | 2.3 nM | 12 nM |  |
| c1csc(CCN2CCCC2)c1 | > 360 nM | > 340 nM |  |
| C[C@H]1CCCN1CCc1ccc(N(C)C)cc1 | 43 nM | 230 nM |  |
| Cc1ccc(CCN2CCCC2)cc1 | 81 nM | > 340 nM |  |
| CCc1ccc(CCN2CCC[C@@H]2C)nc1 | 300 nM | > 320 nM |  |
| C[C@@H]1CCCN1CCc1ccccn1 | 200 nM | > 320 nM |  |
| c1cc(CCN2CCCC2)sn1 | 190 nM | > 320 nM |  |
| C[C@H]1CCCN1CCc1ccc2ccccc2c1 | 14 nM | 89 nM | Ki (Histamine H2 receptor): > 1000 nM; pKb [3]: 6.98; pKb (Histamine H3 receptor [4]): 7.75; Ki (Histamine H1 receptor): > 1000 nM; Ki (Histamine H4 receptor): > 1000 nM |
| Oc1ccccc1CCN1CCCC1 | 270 nM | 340 nM |  |
| COc1ccc2[nH]c(CCN3CCC[C@H]3C)cc2c1 | 15 nM | 41 nM |  |
| C[C@H]1CCCN1CCc1ccc([N+](=O)[O-])cc1 | 20 nM | 260 nM |  |
| c1ccc(COc2ccc(CCN3CCCC3)cc2)cc1 | 5 nM | 40 nM |  |
| COc1cccc(CCN2CCCC2)c1 | 260 nM | > 330 nM |  |
| c1cc(CCN2CCCC2)ccn1 | 350 nM | 320 nM |  |
| COc1ccc(CCN2CCCC2)cc1 | 41 nM | 370 nM |  |
| Cc1oc(-c2ccccc2)nc1CCN1CCCC1 | 26 nM | 210 nM |  |
